# Reference: ChEMBL document CHEMBL5257059, “Pyridine-Based 1,2,4-Triazolo-Tethered Indole Conjugates Potentially Affecting TNKS and PI3K in Colorectal Cancer” (ACS Med Chem Lett, 2023)
# The source made the active and inactive calls. The calls are words filed in the database; no cut-off is given here.
# Experiments:
# HT-29 [1] = assay: Induction of cell cycle arrest in human HT-29 cells assessed as accumulation of cells at G2/M phase at 1 uM incubated for 24 hrs by RNase/PI staining based flow cytometry analysis (reference value: 23.695 %); format: functional
# HT-29 [2] = assay: Induction of mitochondrial ROS generation in human HT-29 cells at 2 uM by MitoSOX red dye based flow cytometry analysis; format: functional, cell-based
# Method in brief: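 Mitochondrial superoxide in HT-29 cells was read with the mitochondria-localizing MitoSOX Red probe after treatment at 1, 2 or 4 μM. Flow cytometry histograms were acquired on 10,000 cells, and results were expressed as mean fluorescence intensity. Versus control, significance was tested by one-way ANOVA with Tukey's post hoc test.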
# HT-29 [3] = assay: Induction of cell cycle arrest in human HT-29 cells assessed as accumulation of cells at subG1 phase at 4 uM incubated for 24 hrs by RNase/PI staining based flow cytometry analysis (reference value: 1.798%); format: functional
# HT-29 [4] = assay: Induction of apoptosis in human HT29 cells assessed as increase in late apoptotic cells at 4 uM incubated for 24 hrs by annexin V/PI staining based flow cytometry analysis; format: functional, cell-based
# Method in brief: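 Annexin/PI double staining of HT-29 cells after 24 h exposure at 1, 2 or 4 μM. Flow cytometry gated early apoptotic, late apoptotic and necrotic populations, reported as % of cells. Comparison to untreated control used two-way ANOVA followed by Tukey's post hoc analysis.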
# HT-29 [5] = assay: Induction of mitochondrial damage in human HT-29 cells assessed as increase in monomer formation at 4 uM incubated for 24 hrs by JC-1 staining based flow cytometry analysis; format: functional, cell-based
# Method in brief: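 HT-29 cells exposed 24 h to test agent at 1, 2 or 4 μM, then stained with JC-1. Flow cytometry scored the % of cells in JC-1 aggregate versus monomer populations. Treated groups were compared with untreated control by two-way ANOVA with Tukey's post hoc test.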
structure (smiles),measurement,setting,value
COc1ccc(-n2c(SCCc3c[nH]c4ccccc34)nnc2-c2ccncc2)cc1,Activity,HT-29 [1],22.841%
Fc1ccccc1-n1c(SCCc2c[nH]c3ccccc23)nnc1-c1ccncc1,Activity,HT-29 [2],Active
COc1cccc(-n2c(SCCc3c[nH]c4ccccc34)nnc2-c2ccncc2)c1,Activity,HT-29 [3],2.668%
same,Activity,HT-29 [4],Active
same,Activity,HT-29 [5],Active
